Consider three compounds from ChEMBL document CHEMBL2321722 (J Med Chem, 2013).

A short description of data set [1]: Dissociation constant, pKa of the compound at basic pH by pressure-assisted capillary electrophoresis. The class given is physicochemical. The gist of the method:
(§1)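 Ionization constants from a high-throughput screen using pressure-assisted capillary electrophoresis with mass spectrometry detection; stated accuracy ±0.2 pKa units.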

Data set [2] in a line: Dissociation constant, pKa of the compound at acidic pH by pressure-assisted capillary electrophoresis. The class given is physicochemical. In a few lines:
as §1

Data set [3] addresses T1, Plasminogen (Homo sapiens, UniProt P00747). The data set can be described thus: Inhibition of human Glu-plasminogen/fibrinogen interaction in HEPES buffer assessed as inhibition of lysis of thrombin-induced clot preincubated for 15 mins prior to thrombin addition measured for 15 hrs by clot-lysis buffer assay.
Data set [4] deals with T1, Plasminogen. In words: Inhibition of plasminogen/fibrinogen interaction in pooled citreated human platelet-poor plasma assessed as inhibition of lysis of CaCl2/t-PA-induced clot by microtiter plate analysis. It counts as cell-free.
The nature of data set [5]: Lipophilicity, log D of the compound. It counts as physicochemical. Conditions: octanol/water.
Data set [6] in a line: Apparent permeability from apical to basolateral side in human Caco2 cells at pH 6.5 by LC/MS analysis. The class given is ADME, cell-based. The following applies: Caco-2, pH 6.5.

Molecules are shown by their SMILES. Bounds are passed on as bounds.

T1 sequence (P00747 97-580 limits assumed): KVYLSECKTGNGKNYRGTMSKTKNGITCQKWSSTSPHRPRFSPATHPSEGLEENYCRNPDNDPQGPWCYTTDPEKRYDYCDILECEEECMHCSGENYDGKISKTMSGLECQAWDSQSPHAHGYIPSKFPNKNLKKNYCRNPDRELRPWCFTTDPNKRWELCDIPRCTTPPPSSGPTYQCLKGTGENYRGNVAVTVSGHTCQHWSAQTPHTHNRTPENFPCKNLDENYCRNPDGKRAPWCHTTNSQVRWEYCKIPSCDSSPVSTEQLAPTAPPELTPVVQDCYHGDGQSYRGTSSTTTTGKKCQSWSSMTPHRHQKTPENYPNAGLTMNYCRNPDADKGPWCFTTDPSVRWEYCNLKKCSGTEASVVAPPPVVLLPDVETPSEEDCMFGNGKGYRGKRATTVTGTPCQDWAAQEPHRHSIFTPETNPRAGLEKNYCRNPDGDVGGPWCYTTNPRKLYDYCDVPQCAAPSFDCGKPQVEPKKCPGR
T1 sequence (P00747 581-810 limits assumed): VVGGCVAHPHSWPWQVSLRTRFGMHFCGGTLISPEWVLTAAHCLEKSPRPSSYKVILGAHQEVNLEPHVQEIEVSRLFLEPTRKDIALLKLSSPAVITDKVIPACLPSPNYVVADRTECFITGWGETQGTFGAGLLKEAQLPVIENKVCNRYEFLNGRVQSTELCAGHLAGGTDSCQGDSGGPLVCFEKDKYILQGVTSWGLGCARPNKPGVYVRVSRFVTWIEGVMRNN

Turning to `C1CC(c2nnn[nH]2)CCN1`, the values for the pKa in data set [1] and in data set [2] were 10.7 and 4.3, respectively. Moreover, the IC50 in data set [3] and in data set [4] was > 100 µM throughout.

Consider `Oc1cc(C2CCNCC2)on1`, for which the logD in data set [5] was < 0. The figures for the pKa in data set [1] and in data set [2] were 10.5 and 4, respectively.

For the compound `NC[C@H]1CC[C@H](C(=O)O)CC1` [TRANEXAMIC ACID], the Papp A→B in data set [6] was 7.83 ×10⁻⁶ cm/s. Moreover, the pKa was found to be 9.7 in data set [1] and 4.1 in data set [2].

One may read the pKa as the pH at which an ionisable group is half protonated. A low value points to a stronger acid or weaker base. Usually IC50 stands for the concentration at which inhibition is half-maximal. Usually logD stands for the decadic logarithm of the distribution of all forms, ionised or not, between an organic phase and buffer at a given pH. By Papp A→B is commonly meant the apparent permeability from the apical to the basolateral side of a cell layer.
